Measurements from ChEMBL document CHEMBL3797175, “Discovery of 6-(difluoro(6-(4-fluorophenyl)-[1,2,4]triazolo[4,3-b][1,2,4]triazin-3-yl)methyl)quinoline as a highly potent and selective c-Met inhibitor” (Eur J Med Chem, 2016).
Calls of active or inactive are those of the source. The calls are words filed in the database; no cut-off is given here.

What was measured:
[1] = Clearance in Sprague-Dawley rat at 2 mg/kg, iv administered as single dose; format: ADME, organism-based; settings: in vivo
Method in brief: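 Male Sprague Dawley rats (n=3), single dose. iv 2 mg/kg in 1% DMA/9% Cremophor/90% saline. po 10 mg/kg in 0.5% CMC-Na. Where iv was 10 mg/kg: 10% DMSO/10% Tween 80/80% (40% PEG40); po in that case in 10% DMSO/5% Tween 80/85% saline.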

[2] = Antitumor activity against human EBC1 cells xenografted in athymic nude mouse assessed as tumor growth inhibition at 25 mg/kg, po bid for 21 days measured twice a week during compound dosing relative to control; format: functional; settings: EBC-1, po, 504 h, read-out: TGI
Method in brief: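 Nude mice bearing s.c. tumours. Cells were first grown s.c. to 700–800 mm³, then 1.5 mm³ fragments were transplanted s.c. into the right flank. Mice were randomised at 100–200 mm³ (n=6 treated, n=12 vehicle) and dosed orally twice daily for 21 days. Caliper measurement twice weekly; TV = length×width²/2. TGI taken on the final day versus vehicle; Student's t test.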

[3] = biological target: Epidermal growth factor receptor (Homo sapiens) (UniProt P00533); assay: Inhibition of recombinant EGFR (unknown origin) using poly (Glu, Tyr) 4:1 as substrate at 1000 nM incubated for 60 mins by ELISA relative to control
Method in brief: (§1)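 Recombinant tyrosine kinases assayed on wells precoated with poly(Glu,Tyr)4:1 (20 µg/mL). ATP 10 µmol/L in HEPES pH 7.4 buffer with MgCl2, MnCl2, Na3VO4 and DTT; compound in 1% DMSO, 1% DMSO as control. Reaction 60 min at 37 °C. Phosphotyrosine detected with PY99 and HRP anti-mouse, o-phenylenediamine, A490. Inhibition % relative to control; two experiments.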

[4] = biological target: Vascular endothelial growth factor receptor 1 (Homo sapiens) (UniProt P17948); assay: Inhibition of recombinant FLT1 (unknown origin) using poly (Glu, Tyr) 4:1 as substrate at 1000 nM incubated for 60 mins by ELISA relative to control; method in brief: as §1
[5] = biological target: TPR/MET fusion protein (Mus musculus) (UniProt P16056+F6ZDS4); assay: Inhibition of TPR-MET in mouse BAF3 cells assessed as reduction in ERK phosphorylation at Tyrosine 204 at 10 nM after 1 hr by Western blot analysis; format: cell-based
Sequence of TPR/MET fusion protein (Mus musculus) (F6ZDS4 whole entry partner, the tested form may be a part): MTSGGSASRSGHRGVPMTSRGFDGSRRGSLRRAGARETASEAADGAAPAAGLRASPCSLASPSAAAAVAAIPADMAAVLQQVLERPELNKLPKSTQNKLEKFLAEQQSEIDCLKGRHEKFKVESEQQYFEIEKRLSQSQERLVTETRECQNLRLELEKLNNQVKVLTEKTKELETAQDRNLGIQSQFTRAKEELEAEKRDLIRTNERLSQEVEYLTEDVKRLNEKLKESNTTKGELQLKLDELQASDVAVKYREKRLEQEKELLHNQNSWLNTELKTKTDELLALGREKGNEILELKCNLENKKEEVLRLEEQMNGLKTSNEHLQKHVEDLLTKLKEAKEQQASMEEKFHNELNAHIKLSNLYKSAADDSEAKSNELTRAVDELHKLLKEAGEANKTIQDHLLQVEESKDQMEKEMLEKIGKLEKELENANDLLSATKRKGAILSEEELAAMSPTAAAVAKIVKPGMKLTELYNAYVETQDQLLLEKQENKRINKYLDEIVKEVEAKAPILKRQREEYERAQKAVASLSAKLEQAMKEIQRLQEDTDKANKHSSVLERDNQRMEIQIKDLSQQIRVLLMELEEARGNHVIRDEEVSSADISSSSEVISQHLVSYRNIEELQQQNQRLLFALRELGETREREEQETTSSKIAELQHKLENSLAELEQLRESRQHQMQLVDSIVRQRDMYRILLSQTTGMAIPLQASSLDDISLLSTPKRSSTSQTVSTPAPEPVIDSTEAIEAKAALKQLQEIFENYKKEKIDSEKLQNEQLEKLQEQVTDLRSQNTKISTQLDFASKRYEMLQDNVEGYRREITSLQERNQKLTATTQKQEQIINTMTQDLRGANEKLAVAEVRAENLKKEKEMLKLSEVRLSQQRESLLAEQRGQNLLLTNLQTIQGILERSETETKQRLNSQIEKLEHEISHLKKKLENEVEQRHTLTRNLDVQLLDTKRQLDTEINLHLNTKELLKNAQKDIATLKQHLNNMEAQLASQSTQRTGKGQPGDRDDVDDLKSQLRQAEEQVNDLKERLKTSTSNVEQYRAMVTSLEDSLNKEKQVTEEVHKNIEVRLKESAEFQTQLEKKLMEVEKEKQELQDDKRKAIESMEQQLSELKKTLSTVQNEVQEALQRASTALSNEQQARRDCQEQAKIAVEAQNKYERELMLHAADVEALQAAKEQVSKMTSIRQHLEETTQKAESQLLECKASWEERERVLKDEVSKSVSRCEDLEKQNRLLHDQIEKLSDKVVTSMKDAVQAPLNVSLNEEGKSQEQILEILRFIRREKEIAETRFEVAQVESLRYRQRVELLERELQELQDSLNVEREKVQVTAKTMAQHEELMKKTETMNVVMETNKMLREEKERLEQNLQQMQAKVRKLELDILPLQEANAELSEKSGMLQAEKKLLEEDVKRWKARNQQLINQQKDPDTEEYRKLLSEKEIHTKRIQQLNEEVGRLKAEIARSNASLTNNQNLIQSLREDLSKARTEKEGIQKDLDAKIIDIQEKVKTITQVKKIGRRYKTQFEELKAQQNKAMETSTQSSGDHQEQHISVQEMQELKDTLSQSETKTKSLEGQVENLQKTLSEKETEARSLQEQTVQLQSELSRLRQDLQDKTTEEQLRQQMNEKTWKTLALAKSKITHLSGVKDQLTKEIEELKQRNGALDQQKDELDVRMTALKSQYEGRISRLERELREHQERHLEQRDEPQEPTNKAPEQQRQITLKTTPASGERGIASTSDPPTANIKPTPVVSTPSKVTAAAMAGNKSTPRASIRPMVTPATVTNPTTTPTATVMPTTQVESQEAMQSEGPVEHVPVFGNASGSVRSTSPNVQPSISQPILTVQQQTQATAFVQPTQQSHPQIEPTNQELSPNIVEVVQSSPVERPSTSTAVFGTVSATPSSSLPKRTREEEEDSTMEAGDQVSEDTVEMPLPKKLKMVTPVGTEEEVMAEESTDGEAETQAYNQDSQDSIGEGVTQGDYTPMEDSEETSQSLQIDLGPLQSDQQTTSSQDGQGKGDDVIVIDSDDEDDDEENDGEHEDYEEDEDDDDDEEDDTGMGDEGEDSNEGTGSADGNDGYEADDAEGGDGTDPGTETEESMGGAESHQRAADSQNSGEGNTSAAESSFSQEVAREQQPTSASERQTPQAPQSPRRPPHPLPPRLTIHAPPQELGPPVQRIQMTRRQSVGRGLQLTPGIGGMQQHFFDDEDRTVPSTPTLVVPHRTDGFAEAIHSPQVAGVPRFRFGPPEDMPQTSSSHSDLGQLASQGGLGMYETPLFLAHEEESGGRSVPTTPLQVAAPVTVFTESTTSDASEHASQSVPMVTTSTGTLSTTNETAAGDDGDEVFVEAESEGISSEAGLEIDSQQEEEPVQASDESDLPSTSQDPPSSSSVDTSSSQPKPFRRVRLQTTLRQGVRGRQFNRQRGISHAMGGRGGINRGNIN
Sequence of TPR/MET fusion protein (Mus musculus) (P16056 25-1379 limits assumed): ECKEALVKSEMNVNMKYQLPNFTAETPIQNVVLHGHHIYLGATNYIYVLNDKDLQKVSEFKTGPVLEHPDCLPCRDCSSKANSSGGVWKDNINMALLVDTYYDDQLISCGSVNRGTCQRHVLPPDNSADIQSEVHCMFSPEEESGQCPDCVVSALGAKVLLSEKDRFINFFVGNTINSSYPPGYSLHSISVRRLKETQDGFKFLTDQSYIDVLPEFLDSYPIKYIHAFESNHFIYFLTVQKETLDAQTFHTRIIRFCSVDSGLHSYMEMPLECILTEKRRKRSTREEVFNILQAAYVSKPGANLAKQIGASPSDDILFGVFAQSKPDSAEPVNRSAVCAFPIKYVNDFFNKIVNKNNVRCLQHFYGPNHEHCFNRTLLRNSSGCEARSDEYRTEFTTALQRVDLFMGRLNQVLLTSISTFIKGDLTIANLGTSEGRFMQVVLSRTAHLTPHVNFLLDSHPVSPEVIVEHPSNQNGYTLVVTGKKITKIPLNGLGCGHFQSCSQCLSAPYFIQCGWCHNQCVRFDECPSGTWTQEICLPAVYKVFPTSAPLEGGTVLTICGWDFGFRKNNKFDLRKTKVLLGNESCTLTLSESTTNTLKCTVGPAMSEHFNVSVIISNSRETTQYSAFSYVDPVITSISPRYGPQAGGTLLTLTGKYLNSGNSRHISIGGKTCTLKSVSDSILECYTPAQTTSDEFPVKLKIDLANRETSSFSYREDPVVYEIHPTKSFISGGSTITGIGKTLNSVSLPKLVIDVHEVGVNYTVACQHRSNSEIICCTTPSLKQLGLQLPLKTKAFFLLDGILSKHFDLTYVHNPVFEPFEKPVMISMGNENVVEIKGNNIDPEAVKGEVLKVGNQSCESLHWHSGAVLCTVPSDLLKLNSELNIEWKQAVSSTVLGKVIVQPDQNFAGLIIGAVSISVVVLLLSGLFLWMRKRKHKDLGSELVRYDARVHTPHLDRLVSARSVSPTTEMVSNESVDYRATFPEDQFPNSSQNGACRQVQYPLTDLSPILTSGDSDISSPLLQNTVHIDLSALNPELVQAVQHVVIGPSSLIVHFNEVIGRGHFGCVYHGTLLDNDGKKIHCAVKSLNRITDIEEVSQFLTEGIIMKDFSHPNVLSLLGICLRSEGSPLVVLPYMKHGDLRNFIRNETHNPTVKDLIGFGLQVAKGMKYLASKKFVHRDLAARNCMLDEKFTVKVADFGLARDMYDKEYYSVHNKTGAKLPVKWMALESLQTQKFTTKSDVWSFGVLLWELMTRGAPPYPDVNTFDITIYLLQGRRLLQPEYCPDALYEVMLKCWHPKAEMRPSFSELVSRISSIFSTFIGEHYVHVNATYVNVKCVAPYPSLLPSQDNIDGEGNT
Method in brief: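 BaF3 stably expressing TPR-MET (puromycin-selected), grown with IL-3-conditioned medium. Treated 1 h at 37 °C, lysed in SDS sample buffer. 10% SDS-PAGE and immunoblot for phospho-c-Met, phospho-ERK1/2, phospho-AKT and totals; ECL detection.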

[6] = biological target: T1, Hepatocyte growth factor receptor (Homo sapiens, UniProt P08581); assay: Inhibition of c-Met phosphorylation at Tyrosine 1235 in HGF stimulated human U87MG cells at 10 nM after 1 hr by Western blot analysis; format: cell-based; settings: U-87MG ATCC
T1 sequence (P08581 whole entry): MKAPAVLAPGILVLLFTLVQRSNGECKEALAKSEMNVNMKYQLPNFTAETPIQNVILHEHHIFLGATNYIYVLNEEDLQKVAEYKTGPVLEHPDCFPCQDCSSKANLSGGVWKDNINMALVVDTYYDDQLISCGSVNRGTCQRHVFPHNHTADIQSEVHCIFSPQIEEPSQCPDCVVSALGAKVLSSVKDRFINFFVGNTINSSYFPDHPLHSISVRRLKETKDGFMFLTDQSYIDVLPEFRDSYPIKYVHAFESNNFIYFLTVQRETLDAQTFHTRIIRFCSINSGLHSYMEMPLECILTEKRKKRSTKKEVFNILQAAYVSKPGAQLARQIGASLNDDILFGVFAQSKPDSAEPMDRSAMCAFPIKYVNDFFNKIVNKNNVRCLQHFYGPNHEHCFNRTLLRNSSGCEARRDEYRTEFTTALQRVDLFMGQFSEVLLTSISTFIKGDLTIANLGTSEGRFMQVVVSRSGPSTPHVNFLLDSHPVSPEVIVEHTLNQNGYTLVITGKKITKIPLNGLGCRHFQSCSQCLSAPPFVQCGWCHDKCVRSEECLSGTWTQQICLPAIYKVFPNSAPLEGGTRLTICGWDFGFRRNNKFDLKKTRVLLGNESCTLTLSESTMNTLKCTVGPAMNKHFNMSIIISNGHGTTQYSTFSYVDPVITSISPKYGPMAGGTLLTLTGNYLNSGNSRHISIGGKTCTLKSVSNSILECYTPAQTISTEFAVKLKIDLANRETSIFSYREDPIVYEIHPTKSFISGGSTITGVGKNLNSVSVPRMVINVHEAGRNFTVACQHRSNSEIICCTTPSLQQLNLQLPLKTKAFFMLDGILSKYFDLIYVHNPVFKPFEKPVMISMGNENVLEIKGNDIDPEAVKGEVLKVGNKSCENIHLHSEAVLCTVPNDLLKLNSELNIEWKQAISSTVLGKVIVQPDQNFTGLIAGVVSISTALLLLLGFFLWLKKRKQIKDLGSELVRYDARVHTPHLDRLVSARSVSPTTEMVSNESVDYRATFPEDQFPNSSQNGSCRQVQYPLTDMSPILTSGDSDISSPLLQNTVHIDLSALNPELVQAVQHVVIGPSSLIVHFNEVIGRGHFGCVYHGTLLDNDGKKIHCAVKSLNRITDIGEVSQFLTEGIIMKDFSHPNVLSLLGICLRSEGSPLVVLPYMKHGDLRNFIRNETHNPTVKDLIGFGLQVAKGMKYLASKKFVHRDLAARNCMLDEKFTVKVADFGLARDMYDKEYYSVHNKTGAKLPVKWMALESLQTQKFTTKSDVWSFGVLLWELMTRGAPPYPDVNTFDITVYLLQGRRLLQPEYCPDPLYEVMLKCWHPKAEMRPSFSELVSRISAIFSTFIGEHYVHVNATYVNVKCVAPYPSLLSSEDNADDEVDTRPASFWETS
Method in brief: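 U87MG cells serum-starved 24 h, pretreated with compound 1 h at 37 °C, then stimulated with HGF (100 ng/mL) for 15 min. Lysed in 1× SDS sample buffer, resolved by 10% SDS-PAGE and blotted to nitrocellulose. Probed for phospho-c-Met, phospho-ERK1/2, phospho-AKT and totals, with GAPDH as loading control. ECL detection.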

[7] = biological target: Tyrosine-protein kinase receptor UFO (Homo sapiens, UniProt P30530); assay: Inhibition of recombinant AXL (unknown origin) using poly (Glu, Tyr) 4:1 as substrate incubated for 60 mins by ELISA
[8] = Antiproliferative activity against human SMMC7721 cells after 72 hrs by SRB or MTT assay; format: functional, cell-based; settings: SMMC-7721, 72 h
Method in brief: (§2)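 Cells seeded, exposed next day to a range of concentrations for 72 h. Growth read by sulforhodamine B or MTT. IC50 from four-parameter concentration-response fit. Each concentration tested at least in triplicate, with at least 2 experiments.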

[9] = Antiproliferative activity against human SPCA4 cells after 72 hrs by SRB or MTT assay; format: functional, cell-based; settings: SPC-A4, 72 h; method in brief: as §2
[10] = biological target: T1, Hepatocyte growth factor receptor; assay: Inhibition of c-Met in human NCI-H441 cells assessed as inhibition of HGF-induced cell invasion after 24 hrs by crystal violet staining based microscopic analysis
Method in brief: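 NCI-H441 cells, 1.5×10^5 in serum-free medium, placed in upper Transwell chamber (8 µm pores; Matrigel-coated for invasion). Lower chamber serum-free medium ± HGF 100 ng/mL, with compound. After 24 h at 37 °C, non-migrated cells removed. Traversed cells stained with 0.1% crystal violet 15 min and imaged in 5 fields per filter. Three independent experiments.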

[11] = system: Mus musculus; assay: Toxicity in athymic nude mouse xenografted with human EBC1 cells assessed as body weight loss at 6.25 to 25 mg/kg, po bid for 21 days measured twice a week during compound dosing; format: organism-based; settings: in vivo, 504 h
Method in brief: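 Nude mice carrying s.c. EBC-1 tumor fragments, randomized at 100–200 mm³ (n=6 treated, n=12 vehicle). Dosed orally twice daily for 21 days. Body weight and caliper tumor volume measured twice weekly.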

[12] = Selectivity ratio of IC50 for human PANC1 cells to IC50 for mouse BAF3 cells expressing TPR-MET; format: ADME, cell-based
Method in brief: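 Each cell line was seeded in 96-well plates, then exposed the next day to a range of compound concentrations for 72 h. Growth was read by SRB or MTT assay, and IC50 was fitted by a four-parameter concentration-response curve. Each concentration was run at least in triplicate, in at least 2 experiments. BaF3/TPR-Met are murine pre-B BaF3 cells transfected with TPR-MET cDNA and selected in puromycin.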

[13] = Selectivity ratio of IC50 for human NCI-H1299 cells to IC50 for human MKN45 cells; format: ADME, cell-based
Method in brief: (§3)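 Both IC50s in each ratio come from one proliferation assay. Cells were seeded and exposed the next day to a range of concentrations for 72 h, then read by SRB or MTT. IC50s were fitted by four-parameter concentration–response, with each concentration at least in triplicate and at least 2 experiments. BaF3/TPR-Met is murine pre-B BaF3 transfected with TPR-MET and puromycin-selected.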

[14] = Selectivity ratio of IC50 for human NCI-H596 cells to IC50 for human EBC1 cells; format: ADME, cell-based; method in brief: as §3
[15] = Selectivity ratio of IC50 for human NCI-H3122 cells to IC50 for mouse BAF3 cells expressing TPR-MET; format: ADME, cell-based; method in brief: as §3
[16] = Selectivity ratio of IC50 for human NCI-H460 cells to IC50 for human MKN45 cells; format: ADME, cell-based; method in brief: as §3
[17] = Selectivity ratio of IC50 for human NCI-H460 cells to IC50 for mouse BAF3 cells expressing TPR-MET; format: ADME, cell-based; method in brief: as §3
[18] = Selectivity ratio of IC50 for human NCI-H226 cells to IC50 for mouse BAF3 cells expressing TPR-MET; format: ADME, cell-based; method in brief: as §3
[19] = Selectivity ratio of IC50 for human MDA-MB-231 cells to IC50 for mouse BAF3 cells expressing TPR-MET; format: ADME, cell-based; method in brief: as §3
[20] = Selectivity ratio of IC50 for human MGC803 cells to IC50 for human MKN45 cells; format: ADME, cell-based; settings: mgc-803; method in brief: as §3

clearance [1]: 47.2 mL/min/kg
inhibition [3]: 33.2%
inhibition [4]: 11.5%
inhibition [5]: Active
inhibition [6]: Active
IC50 [7]: > 1 µM
inhibition [10]: Dose-dependent effect
SMILES: Fc1ccc(-c2cnc3nnc(C(F)(F)c4ccc5ncccc5c4)n3n2)cc1
inhibition in vivo at 25 mg/kg [2]: 97.1%
IC50 [8]: > 10 µM
IC50 [9]: > 10 µM
Activity [11]: Non-toxic
Ratio IC50 [12]: 10000
Ratio IC50 [13]: 10000
Ratio IC50 [14]: 10000
Ratio IC50 [15]: 10000
Ratio IC50 [16]: 10000
Ratio IC50 [17]: 10000
Ratio IC50 [18]: 10000
Ratio IC50 [19]: > 10000
Ratio IC50 [20]: > 10000
